Test results reported in ChEMBL document CHEMBL5338743, “Identification of a Selective SCoR2 Inhibitor That Protects Against Acute Kidney Injury” (J Med Chem, 2023).
One block for each molecule: values may come before it. Activity calls are given as the source filed them. The calls are words filed in the database; no cut-off is given here.

Assays:
Homo sapiens = organism: Homo sapiens; assay: Selectivity index, ratio of IC50 for inhibition of human recombinant AKR1B1 expressed in Escherichia coli BL21-CodonPlus competent cells to IC50 for inhibition of human recombinant SCoR2 expressed in Escherichia coli BL21-CodonPlus competent cells
Summary of the method: (§1)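 Purified enzyme at 200 nM (SCoR2 with 100 μM SNO-CoA; AKR1B1 with 100 μM methylglyoxylate) in 50 mM phosphate pH 7.0 with serial inhibitor dilutions; started with 100 μM NADPH, 2 min. Rate from 340 nm decrease, normalized to 20 nM protein activity; IC50 fitted, n=3. Selectivity taken as AKR1B1/SCoR2 IC50 ratio.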

[1] = target: T1, Aldo-keto reductase family 1 member A1 (Homo sapiens, UniProt P14550); assay: Inhibition of C-terminal 6His-tagged human recombinant SCoR2 AKR1A1 expressed in Escherichia coli BL21-CodonPlus competent cells using SNO-CoA as substrate incubated for 2 mins in presence of NADPH; summary of the method: as §1
T1 sequence (P14550 whole entry): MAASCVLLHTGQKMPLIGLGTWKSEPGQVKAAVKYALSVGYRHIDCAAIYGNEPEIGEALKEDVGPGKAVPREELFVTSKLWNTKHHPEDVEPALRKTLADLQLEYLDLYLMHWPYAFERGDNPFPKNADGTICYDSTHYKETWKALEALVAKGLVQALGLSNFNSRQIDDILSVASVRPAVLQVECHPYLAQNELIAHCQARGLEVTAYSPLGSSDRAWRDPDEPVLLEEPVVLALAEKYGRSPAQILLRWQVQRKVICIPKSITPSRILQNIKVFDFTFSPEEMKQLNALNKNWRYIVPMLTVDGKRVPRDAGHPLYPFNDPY

[2] = target: T2, Aldo-keto reductase family 1 member B1 (Homo sapiens, UniProt P15121); assay: Inhibition of C-terminal 6His-tagged human recombinant AKR1B1 expressed in Escherichia coli BL21-CodonPlus competent cells using methyl glyoxylate as substrate incubated for 2 mins in presence of NADPH; summary of the method: as §1
[3] = target: T2, Aldo-keto reductase family 1 member B1; assay: Inhibition of C-terminal 6His-tagged human recombinant AKR1B1 expressed in Escherichia coli BL21-CodonPlus competent cells using DL-glyceraldehyde as substrate
Summary of the method: (§2)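 Recombinant human His-tagged enzyme (20 nM) with 3 mM DL-glyceraldehyde in 50 mM phosphate pH 7.0, varying inhibitor from DMSO stocks; started with 100 μM NADPH, 2 min. NADPH consumption followed spectrophotometrically, slope used to fit IC50.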

Mus musculus [4] = assay: In vivo inhibition of SCoR2 in ischemia/reperfusion induced acute kidney injury mouse model assessed as reduction in SNO-CoA metabolic activity in kidneys at 125 mg/kg, ip administered for 3 to 12 weeks; type: functional, organism-based; conditions: time 3-12 weeks
Mus musculus [5] = assay: Protection against ischemia/reperfusion induced acute kidney injury in mouse assessed as reduction in blood urea nitrogen level at 125 mg/kg, ip administered for 3 to 12 weeks; type: functional, organism-based; conditions: time 3-12 weeks
[6] = In vivo inhibition of SCoR2 in mouse assessed as reduction in SNO-CoA metabolic activity in kidneys at 20 mg/kg body weight, ip administered as single dose into lower right quadrant of abdomen measured after 18 hrs relative to control; type: functional
Summary of the method: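 Single i.p. injection into the mouse abdomen, DMSO vehicle; organs collected 18 h later. Tissues homogenized in 50 mM phosphate pH 7.0, 150 mM NaCl, EDTA/DTPA, then clarified; lysate started reactions with 200 μM SNO-CoA and 100 μM NADPH, 2 min, NADPH loss monitored, in triplicate. Compared with vehicle and SCoR2−/− kidneys.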

Mus musculus [7] = assay: Protection against ischemia/reperfusion induced acute kidney injury in mouse assessed as reduction in serum creatinine level at 125 mg/kg, ip administered for 3 to 12 weeks; type: functional, organism-based; conditions: time 3-12 weeks
Mus musculus [8] = assay: In vivo inhibition of SCoR2 in ischemia/reperfusion induced acute kidney injury mouse model assessed as reduction in SNO-CoA metabolic activity in kidneys at 20 mg/kg, ip pretreated for 18 hrs followed by kidney injury surgery and measured after 24 hrs; type: functional, organism-based; conditions: time 42.0 hrs
Summary of the method: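 Male mice (9–11 weeks, 25–28 g) dosed i.p. 18 h before renal ischemia–reperfusion surgery under isoflurane; kidneys taken 24 h after reperfusion. Kidney lysate SNO-CoA reductase activity measured with 200 μM SNO-CoA, 100 μM NADPH, 2 min, triplicate assays; DMSO-treated controls.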

[9] = target: T1, Aldo-keto reductase family 1 member A1; assay: Inhibition of C-terminal 6His-tagged human recombinant SCoR2 AKR1A1 expressed in Escherichia coli BL21-CodonPlus competent cells using DL-glyceraldehyde as substrate; summary of the method: as §2
Mus musculus [10] = assay: Protection against ischemia/reperfusion induced acute kidney injury in mouse assessed as reduction in serum creatinine level at 20 mg/kg, ip pretreated for 18 hrs followed by kidney injury surgery and measured after 24 hrs; type: functional, organism-based; conditions: time 42.0 hrs
Summary of the method: (§3)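 Male mice (9–11 weeks, 25–28 g) given i.p. dose 18 h before ischemia–reperfusion AKI surgery under isoflurane; serum taken 24 h after reperfusion. Creatinine and BUN measured by a clinical laboratory; DMSO-treated controls.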

Mus musculus [11] = assay: Protection against ischemia/reperfusion induced acute kidney injury in mouse assessed as reduction in blood urea nitrogen level at 20 mg/kg, ip pretreated for 18 hrs followed by kidney injury surgery and measured after 24 hrs; type: functional, organism-based; conditions: time 42.0 hrs; summary of the method: as §3
[12] = compound: O=C1NC(=O)C2(N1)c1ccccc1-c1ccc(C3CC3)cc12; assay: Uncompetitive inhibition of C-terminal 6His-tagged human recombinant SCoR2 AKR1A1 expressed in Escherichia coli BL21-CodonPlus competent cells using varying concentrations of SNO-CoA as substrate assessed as Vmax at 400 nM by Michaelis-Menten analysis (reference value: 23 umol.min)
[13] = compound: O=C1NC(=O)C2(N1)c1ccccc1-c1ccc(C3CC3)cc12; assay: Uncompetitive inhibition of C-terminal 6His-tagged human recombinant SCoR2 AKR1A1 expressed in Escherichia coli BL21-CodonPlus competent cells using varying concentrations of SNO-CoA as substrate assessed as Km at 100 nM by Michaelis-Menten analysis (reference value: 254 uM)
[14] = compound: O=C1NC(=O)C2(N1)c1ccccc1-c1ccc(C3CC3)cc12; assay: Uncompetitive inhibition of C-terminal 6His-tagged human recombinant SCoR2 AKR1A1 expressed in Escherichia coli BL21-CodonPlus competent cells using varying concentrations of SNO-CoA as substrate assessed as Km at 400 nM by Michaelis-Menten analysis (reference value: 254 uM)
[15] = compound: O=C1NC(=O)C2(N1)c1ccccc1-c1ccc(C3CC3)cc12; assay: Uncompetitive inhibition of C-terminal 6His-tagged human recombinant SCoR2 AKR1A1 expressed in Escherichia coli BL21-CodonPlus competent cells using varying concentrations of SNO-CoA as substrate assessed as Vmax at 100 nM by Michaelis-Menten analysis (reference value: 23 umol.min)

Molecule: O=C(O)Cc1c(O)c(F)cc2c1-c1ccc(F)cc1C21NC(=O)NC1=O (stereo in doubt; 47-2) [listing 1 of 2 here]
- Ratio IC50 (Homo sapiens): 0.67

Molecule: O=C(O)Cc1cc(F)cc2c1-c1ccc(F)cc1C21NC(=O)NC1=O (stereo in doubt; 49-2)
- Ratio IC50 (Homo sapiens): 0.26

Molecule: O=C1NC(=O)C2(N1)c1cc(F)ccc1-c1ccc(C3CC3)cc12 (stereo not given)
- Ratio IC50 (Homo sapiens): 1.7
- IC50 [1]: 122 nM
- IC50 [2]: 212 nM

Molecule: O=C1NC(=O)C2(N1)c1ccccc1-c1ccc(Cl)cc12 (stereo not given)
- Ratio IC50 (Homo sapiens): 0.3
- IC50 [1]: 53 nM
- IC50 [2]: 16 nM

Molecule: O=C1NC(=O)C2(N1)c1cc(F)ccc1-c1ccc(C3CCC3)cc12 (stereo in doubt; 17-1)
- Ratio IC50 (Homo sapiens): 1.7

Molecule: O=C(O)Cc1cc(F)cc2c1-c1ccc(F)cc1C21NC(=O)NC1=O (stereo in doubt; 49-1)
- Ratio IC50 (Homo sapiens): 0.53

Molecule: O=C1NC(=O)C2(N1)c1cc(Cl)ccc1-c1ccc(Cl)cc12
- Ratio IC50 (Homo sapiens): 0.44
- IC50 [1]: 127 nM
- IC50 [2]: 56 nM

Molecule: O=C(O)COc1cc2c(cc1F)C1(NC(=O)NC1=O)c1cc(F)ccc1-2 (stereo in doubt; 48-2) [listing 2 of 2 here]
- Ratio IC50 (Homo sapiens): 0.27

Molecule: O=C(O)Cc1c(O)c(F)cc2c1-c1ccc(F)cc1C21NC(=O)NC1=O (stereo in doubt; 47-1) [listing 2 of 2 here]
- Ratio IC50 (Homo sapiens): 1.7

Molecule: O=C1NC(=O)C2(N1)c1ccc(OCC(=O)N3CCC3)cc1-c1ccc(F)cc12 (stereo not given)
- Ratio IC50 (Homo sapiens): 0.24
- IC50 [1]: 80 nM
- IC50 [2]: 19 nM

Molecule: O=C1NC(=O)C2(N1)c1ccccc1-c1c(F)cccc12 (stereo not given)
- Ratio IC50 (Homo sapiens): 0.63
- IC50 [1]: 82 nM
- IC50 [2]: 52 nM

Molecule: O=C1NC(=O)C2(N1)c1cc(F)ccc1-c1ccc(C3CCC3)cc12 (stereo in doubt; 17-2)
- Ratio IC50 (Homo sapiens): 0.66

Molecule: O=C(O)COc1cc2c(cc1F)C1(NC(=O)NC1=O)c1cc(F)ccc1-2 (stereo in doubt; 48-1) [listing 2 of 2 here]
- Ratio IC50 (Homo sapiens): 0.43

Molecule: CC(/C=C1\SC(=S)N(CC(=O)O)C1=O)=C\c1ccccc1
- IC50 [9]: 325 nM

B1: Aldo-keto reductase family 1 member A1 (Homo sapiens), P14550 (protein)
chain: T1 sequence (P14550 whole entry)
- Vmax [12]: 4.5 µmol·min
- Km [13]: 199 µM
- Km [14]: 98 µM
- Vmax [15]: 13 µmol·min

Continued, in another order:

- IC50 [1]: 42 nM
- IC50 [2]: 53 nM
Molecule: O=C(O)COc1ccc2c(c1)-c1ccc(F)cc1C21NC(=O)NC1=O (stereo not given)
- Ratio IC50 (Homo sapiens): 1.3

- IC50 [3]: 27 nM
- IC50 [1]: 57 nM
- IC50 [9]: 45 nM
- IC50 [2]: 46 nM
Molecule: O=C1NC(=O)C2(N1)c1cc(F)ccc1-c1ccc(F)cc12
- Ratio IC50 (Homo sapiens): 0.81
- inhibition (Mus musculus [4]): Active
- Activity (Mus musculus [5]): inactive
- inhibition in vivo at 20 mg/kg [6]: 80%
- Activity (Mus musculus [7]): inactive
- inhibition (Mus musculus [8]): Active
- Activity (Mus musculus [10]): inactive
- Activity (Mus musculus [11]): inactive

- IC50 [1]: 63 nM
- IC50 [2]: 27 nM
Molecule: O=C(O)COc1cc2c(cc1F)C1(NC(=O)NC1=O)c1cc(F)ccc1-2 (stereo in doubt; 48-1) [listing 1 of 2 here]

- IC50 [1]: 82 nM
- IC50 [2]: 22 nM
Molecule: O=C(O)COc1cc2c(cc1F)C1(NC(=O)NC1=O)c1cc(F)ccc1-2 (stereo in doubt; 48-2) [listing 1 of 2 here]

- IC50 [1]: 74 nM
- IC50 [2]: 13 nM
Molecule: O=C1NC(=O)C2(N1)c1ccc(OCCO)cc1-c1ccc(F)cc12 (stereo not given)
- Ratio IC50 (Homo sapiens): 0.18

- IC50 [1]: 29 nM
- IC50 [2]: 14 nM
Molecule: O=C1NC(=O)C2(N1)c1cc(F)ccc1-c1cc(OC3COC3)c(F)cc12 (stereo not given)
- Ratio IC50 (Homo sapiens): 0.48

- IC50 [1]: 51 nM
- IC50 [2]: 22 nM
Molecule: O=C1NC(=O)C2(N1)c1cc(F)ccc1-c1ccc(Br)cc12 (stereo not given)
- Ratio IC50 (Homo sapiens): 0.43

- IC50 [1]: 68 nM
- IC50 [2]: 16 nM
Molecule: COc1ccc2c(c1)-c1ccc(F)cc1C21NC(=O)NC1=O (stereo not given)
- Ratio IC50 (Homo sapiens): 0.24

- IC50 [1]: 67 nM
- IC50 [2]: 16 nM
Molecule: O=C1NC(=O)C2(N1)c1cc(F)ccc1-c1c(F)cccc12 (stereo not given)
- Ratio IC50 (Homo sapiens): 0.24

- IC50 [1]: 25 nM
- IC50 [2]: 42 nM
Molecule: O=C(O)Cc1c(O)c(F)cc2c1-c1ccc(F)cc1C21NC(=O)NC1=O (stereo in doubt; 47-1) [listing 1 of 2 here]

- IC50 [1]: 59 nM
- IC50 [2]: 18 nM
Molecule: O=C1NC(=O)C2(N1)c1cc(F)ccc1-c1c(OCC(=O)N3CCC3)cc(F)cc12 (stereo not given)
- Ratio IC50 (Homo sapiens): 0.31

- IC50 [1]: 48 nM
- IC50 [2]: 32 nM
Molecule: O=C(O)Cc1c(O)c(F)cc2c1-c1ccc(F)cc1C21NC(=O)NC1=O (stereo in doubt; 47-2) [listing 2 of 2 here]

- IC50 [1]: 72 nM
- IC50 [2]: 15 nM
Molecule: O=C1NC(=O)C2(N1)c1cc(F)ccc1-c1cc(C3CC3)c(F)cc12 (stereo not given)
- Ratio IC50 (Homo sapiens): 0.21

- IC50 [1]: 66 nM
- IC50 [2]: 11 nM
Molecule: O=C1NC(=O)C2(N1)c1cc(F)ccc1-c1c(-c3cn(C4CCCC4)nn3)cc(F)cc12 (stereo not given)
- Ratio IC50 (Homo sapiens): 0.17
